The values below come from ChEMBL document CHEMBL1135421, “2-(Anilinomethyl)imidazolines as alpha1 adrenergic receptor agonists: the discovery of alpha1a subtype selective 2'-alkylsulfonyl-substituted analogues” (J Med Chem, 2002).

Assay [1] addresses T1, Alpha-1A adrenergic receptor (Homo sapiens) (UniProt P35348).
T1 sequence (whole entry): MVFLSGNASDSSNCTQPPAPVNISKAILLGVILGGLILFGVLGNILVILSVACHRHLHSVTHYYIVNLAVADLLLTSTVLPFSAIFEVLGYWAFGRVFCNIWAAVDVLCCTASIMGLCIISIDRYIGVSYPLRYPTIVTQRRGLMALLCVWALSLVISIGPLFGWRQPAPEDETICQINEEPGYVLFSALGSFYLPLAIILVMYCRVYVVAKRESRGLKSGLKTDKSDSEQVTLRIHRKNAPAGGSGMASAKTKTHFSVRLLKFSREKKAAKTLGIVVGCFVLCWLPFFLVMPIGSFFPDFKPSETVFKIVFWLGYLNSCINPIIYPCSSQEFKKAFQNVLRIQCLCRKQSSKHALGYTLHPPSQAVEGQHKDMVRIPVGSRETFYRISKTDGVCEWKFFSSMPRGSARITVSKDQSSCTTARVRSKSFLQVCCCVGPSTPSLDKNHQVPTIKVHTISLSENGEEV
As to the kind of experiment: Efficacy as % of the maximal effect observed for nonselective agonist phenylephrine in rat-1 fibroblasts expressing human Alpha-1 adrenergic receptor. It counts as functional. An outline of the steps: (§1)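 Rat-1 fibroblasts expressing human α1a/α1b/α1d, grown in DMEM with 10% heat-inactivated FBS and 0.6 mg/mL G418, plated 6000 cells/well and cultured 48 h at 37 °C. Loaded 2 h at 37 °C with Calcium Green (4 μM), 0.2% pluronic acid and 2.5 mM probenecid in HEPES buffer pH 7.4. FLIPR read at room temperature: 10 s baseline, then 50 s after compound. 11-point curves as % of 40 μM phenylephrine response, top concentration typically 5 μM.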

Assay [2] deals with T2, Alpha-1B adrenergic receptor (Homo sapiens, UniProt P35368).
T2 sequence (P35368 whole entry): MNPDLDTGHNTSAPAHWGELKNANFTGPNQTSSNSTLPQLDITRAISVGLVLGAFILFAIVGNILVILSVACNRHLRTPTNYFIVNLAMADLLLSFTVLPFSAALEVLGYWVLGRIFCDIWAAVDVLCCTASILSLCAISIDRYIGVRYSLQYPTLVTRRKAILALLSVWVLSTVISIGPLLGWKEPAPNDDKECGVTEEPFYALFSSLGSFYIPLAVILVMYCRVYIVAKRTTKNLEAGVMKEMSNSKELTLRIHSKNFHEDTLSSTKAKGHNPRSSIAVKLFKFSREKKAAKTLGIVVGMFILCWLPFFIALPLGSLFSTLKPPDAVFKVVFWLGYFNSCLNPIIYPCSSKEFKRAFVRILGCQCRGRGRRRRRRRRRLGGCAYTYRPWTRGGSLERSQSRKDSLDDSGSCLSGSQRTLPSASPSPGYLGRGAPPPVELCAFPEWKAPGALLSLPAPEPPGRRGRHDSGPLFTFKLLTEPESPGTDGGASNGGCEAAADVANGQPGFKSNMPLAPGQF
As to the kind of experiment: Agonist potency at Alpha-1B adrenergic receptor expressed in rat-1 fibroblasts. It counts as functional.

The target in assay [3] is T3, Alpha-2A adrenergic receptor (Homo sapiens) (UniProt P08913).
T3 sequence (whole entry): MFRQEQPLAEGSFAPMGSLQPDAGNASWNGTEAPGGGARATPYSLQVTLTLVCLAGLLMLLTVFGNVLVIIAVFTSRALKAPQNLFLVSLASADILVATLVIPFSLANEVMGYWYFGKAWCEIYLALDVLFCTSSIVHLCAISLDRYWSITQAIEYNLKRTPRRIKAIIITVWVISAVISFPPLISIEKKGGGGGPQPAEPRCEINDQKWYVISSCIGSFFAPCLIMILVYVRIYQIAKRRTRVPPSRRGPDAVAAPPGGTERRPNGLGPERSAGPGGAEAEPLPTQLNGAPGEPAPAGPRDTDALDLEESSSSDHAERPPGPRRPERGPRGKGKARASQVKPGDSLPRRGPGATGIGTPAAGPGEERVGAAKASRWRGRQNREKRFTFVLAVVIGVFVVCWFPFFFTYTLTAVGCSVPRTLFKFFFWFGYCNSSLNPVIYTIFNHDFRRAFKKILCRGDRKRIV
As to the kind of experiment: Efficacy as percentage of the maximal effect observed for nonselective agonist UK-14304 in CHO cells expressing human Alpha-2A adrenergic receptor. It counts as functional, cell-based.

Assay [4] has as its target T4, Alpha-2A adrenergic receptor (Homo sapiens, UniProt P08913).
T4 sequence (P08913 whole entry): T3 sequence (whole entry)
As to the kind of experiment: Affinity to human Alpha-2A adrenergic receptor determined by radioligand binding techniques from chinese hamster ovary (CHO) cells. It is filed as cell-based.

In assay [5] the target is T5, Alpha-2C adrenergic receptor (Homo sapiens, UniProt P18825).
T5 sequence (P18825 whole entry): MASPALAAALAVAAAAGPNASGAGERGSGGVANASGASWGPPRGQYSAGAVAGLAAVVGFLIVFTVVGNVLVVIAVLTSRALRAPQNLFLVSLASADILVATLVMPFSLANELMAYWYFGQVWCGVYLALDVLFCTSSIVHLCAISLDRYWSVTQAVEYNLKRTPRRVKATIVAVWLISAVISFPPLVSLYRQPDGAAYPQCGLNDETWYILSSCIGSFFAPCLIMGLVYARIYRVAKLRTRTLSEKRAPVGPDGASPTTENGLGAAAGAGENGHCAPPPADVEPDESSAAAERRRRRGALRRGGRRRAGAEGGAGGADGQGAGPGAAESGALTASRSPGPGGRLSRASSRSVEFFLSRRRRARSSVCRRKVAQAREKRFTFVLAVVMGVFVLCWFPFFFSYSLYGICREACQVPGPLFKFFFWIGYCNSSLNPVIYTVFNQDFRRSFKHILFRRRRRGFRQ
As to the kind of experiment: Agonist potency at Alpha-2C adrenergic receptor assayed in CHO cells expressing human Alpha-2C adrenergic receptor. It is filed as functional, cell-based.

Assay [6] has as its target T6, Alpha-1D adrenergic receptor (Homo sapiens, UniProt P25100).
T6 sequence (P25100 whole entry): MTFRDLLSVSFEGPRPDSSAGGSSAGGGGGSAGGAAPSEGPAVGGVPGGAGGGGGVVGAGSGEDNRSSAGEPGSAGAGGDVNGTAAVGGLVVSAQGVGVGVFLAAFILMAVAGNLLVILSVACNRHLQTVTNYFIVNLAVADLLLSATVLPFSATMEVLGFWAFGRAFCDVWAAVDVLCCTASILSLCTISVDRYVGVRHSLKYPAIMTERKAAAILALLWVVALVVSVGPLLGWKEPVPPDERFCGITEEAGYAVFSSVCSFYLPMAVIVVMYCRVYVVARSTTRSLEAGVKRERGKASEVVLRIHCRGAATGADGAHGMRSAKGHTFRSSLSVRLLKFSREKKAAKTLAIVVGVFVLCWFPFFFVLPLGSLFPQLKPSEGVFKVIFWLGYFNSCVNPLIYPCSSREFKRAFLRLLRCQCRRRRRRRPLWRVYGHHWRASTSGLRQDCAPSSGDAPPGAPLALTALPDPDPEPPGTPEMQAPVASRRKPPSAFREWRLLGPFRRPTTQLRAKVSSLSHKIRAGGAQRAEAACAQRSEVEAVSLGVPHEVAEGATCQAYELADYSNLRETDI
As to the kind of experiment: Agonist potency at Alpha-1D adrenergic receptor assayed in rat-1 fibroblasts expressing human Alpha-1D adrenergic receptor. It counts as functional. The gist of the method: as §1

Assay [7] addresses T7, Alpha-1A adrenergic receptor (Homo sapiens, UniProt P35348).
T7 sequence (P35348 whole entry): T1 sequence (whole entry)
As to the kind of experiment: Agonist potency at Alpha-1 adrenergic receptor assayed in rat-1 fibroblasts expressing human Alpha-1 adrenergic receptor. It counts as functional. The gist of the method: as §1

Regarding `C[S+]([O-])c1ccccc1NCC1=NCCN1` (stereo not given), the Max in assay [1] was found to be 91%; in assay [3] it was 21%. Also, the EC50 in assay [2] was over 100000 nM. In assay [4], this compound gave a Ki of 977 nM.
Consider `CS(=O)(=O)c1cc(Cl)ccc1NCC1=NCCN1`, for which the concentration for a half-maximal effect (EC50) in assay [5] was over 10000 nM; in assay [6], over 100000 nM; in assay [7], 513 nM. The Max is 41% in assay [1] and 38% in assay [3]. In assay [4], this compound showed an inhibition constant Ki of 5010 nM.
Take `CS(=O)(=O)c1ccc(C(F)(F)F)cc1NCC1=NCCN1`: the concentration for a half-maximal effect (EC50) is over 10000 nM in assay [5], over 100000 nM in assay [2], over 100000 nM in assay [6] and 1100 nM in assay [7]. The Max in assay [1] was determined as 95%; in assay [3], 33%. Further, the inhibition constant (Ki) in assay [4] is over 7940 nM.
Take `CSc1c(F)cccc1NCC1=NCCN1`: the Max amounted to 91% in assay [1] and 102% in assay [3]. In addition, the EC50 was 85.1 nM in assay [2], 33.9 nM in assay [6] and 7.76 nM in assay [7]. For the same compound, affinity in assay [4] was put at a Ki of 166 nM.
Take `CS(=O)(=O)c1cc(F)ccc1NCC1=NCCN1`: the Max in assay [1] came out at 61%; in assay [3], 19%. Also, the concentration for a half-maximal effect (EC50) in assay [2] is over 100000 nM. The compound further gave a Ki in assay [4] of 398 nM.
For the compound `CS(=O)(=O)c1ccc(F)cc1NCC1=NCCN1`, the 50% effective concentration (EC50) is 2000 nM in assay [5], over 100000 nM in assay [2], over 100000 nM in assay [6] and 16.6 nM in assay [7]. For the same compound, the Max in assay [1] was 96%; in assay [3], 18%. Further, the inhibition constant Ki in assay [4] was 4470 nM.
As to `CC(C)S(=O)(=O)c1ccccc1NCC1=NCCN1`, the Max in assay [1] turned out to be 70%. The concentration for a half-maximal effect (EC50) is over 10000 nM in assay [2], over 5010 nM in assay [6] and 1950 nM in assay [7]. The compound also had an inhibitory constant (Ki) in assay [4] of 2950 nM.
Take `CS(=O)(=O)c1cccc(F)c1NCC1=NCCN1`: the concentration giving a half-maximal response (EC50) in assay [5] is 447 nM; in assay [2], over 100000 nM; in assay [6], over 100000 nM; in assay [7] it was 41.7 nM. Further, the Max in assay [1] was found to be 106%; in assay [3], 38%. For the same compound, affinity in assay [4] was put at a Ki of 871 nM.
For the compound `CSc1ccc(Cl)cc1NCC1=NCCN1`, the concentration for a half-maximal effect (EC50) was 2.82 nM in assay [5], 0.501 nM in assay [2], 2.69 nM in assay [6] and 0.437 nM in assay [7]. For the same compound, the Max was found to be 82% in assay [1] and 93% in assay [3]. The same compound had a Ki in assay [4] of 41.7 nM.
On to `CCCS(=O)(=O)c1ccccc1NCC1=NCCN1`, for which the Max in assay [1] was 115%; in assay [3] it was 23%.
Regarding `CS(=O)(=O)c1c(F)cccc1NCC1=NCCN1`, the values for the EC50 in assay [2], in assay [6] and in assay [7] were over 100000 nM, over 100000 nM and 24 nM, respectively. In assay [3], the Max was 64%. In assay [4], this compound had a Ki of over 7940 nM.
In turn, `CSc1ccccc1NCC1=NCCN1` yielded a Max in assay [3] of 76%. The same compound showed a Ki in assay [4] of 47.9 nM.
For `COc1ccc(SC)c(NCC2=NCCN2)c1`, the Max in assay [1] turned out to be 101%; in assay [3], 52%. The half-maximal effective concentration (EC50) is 3.63 nM in assay [2], 5.01 nM in assay [6] and 1.58 nM in assay [7]. The compound further had a Ki in assay [4] of 219 nM.
On to `CC(C)Sc1ccccc1NCC1=NCCN1`, for which the figures for the Max in assay [1] and in assay [3] were 115% and 64%, respectively. The results for the half-maximal effective concentration (EC50) in assay [2], in assay [6] and in assay [7] were 61.7 nM, over 5010 nM and 5.01 nM, respectively. In assay [4], this compound showed a Ki of 81.3 nM.
With `CS(=O)(=O)c1ccccc1NCC1=NCCN1`, the figures for the 50% effective concentration (EC50) in assay [5] and in assay [2] were 3160 nM and over 100000 nM, respectively. Besides, the Max came out at 103% in assay [1] and 11% in assay [3]. Besides, in assay [4], the Ki was 5620 nM.
Turning to `CCS(=O)(=O)c1ccccc1NCC1=NCCN1`, the Max was found to be 115% in assay [1] and 10% in assay [3]. The EC50 is over 100000 nM in assay [2], over 100000 nM in assay [6] and 240 nM in assay [7]. The same compound gave an inhibition constant (Ki) in assay [4] of 1320 nM.

One may read the EC50 as the midpoint of the concentration-response curve. A low value points to higher potency in that assay. A word on the Ki: it is a dissociation constant, usually derived from enzyme kinetics or from competition with a known ligand. Lower therefore signals higher affinity.
